From ChEMBL document CHEMBL4311948, “Exploring the Natural Piericidins as Anti-Renal Cell Carcinoma Agents Targeting Peroxiredoxin 1” (J Med Chem, 2019) come the findings set out here.

One data set has as its system 786-0. Briefly: Cytotoxicity against human 786-O cells assessed as reduction in cell viability measured after 72 hrs by CCK8 assay. Type of data set: functional, cell-based. Particulars: 786-0, 72 h. Summed up: (§1)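 Cells were grown in 10% FBS medium: MEM for ACHN, RPMI1640 for OS-RC-2 and 786-O, DMEM for HK-2. They were seeded at 400–800 cells/well in 384-well plates and treated with a range of compound concentrations or solvent control, with sorafenib as positive control. After 72 h, CCK-8 absorbance was read at 450 nm in triplicate, and IC50 was taken from dose-response curves.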
A general note: Tetrazolium assays rely on reduction of a dye to a coloured formazan, in cell work by metabolically active cells.

The nature of data set [1]: Toxicity in Balb/c nu/nu mouse xenografted with human ACHN cells assessed as decrease in body weight at 50 mg/kg, ip administered once daily for 21 days. Particulars: in vivo, 504 h. On the technique in general: Xenograft models place foreign cells or tissue in a host animal.
Another data set has as its system OS-RC-2. The data set can be described thus: Cytotoxicity against human OS-RC2 cells assessed as reduction in cell viability measured after 72 hrs by CCK8 assay. Type of data set: functional, cell-based. Particulars: OS-RC-2, 72 h. Summed up:
as §1

For data set [2], the system named is ACHN. Briefly: Cytotoxicity against human ACHN cells harboring shPRDX1 gene assessed as reduction in cell viability measured after 72 hrs by CCK8 assay. Type of data set: functional, cell-based. Summed up:
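Transfectants were selected with puromycin (1 μg/mL), and knockdown was confirmed by immunoblot. Viability was read by CCK-8 after 72 h of compound exposure in 384-well plates at 400–800 cells/well in MEM with 10% FBS, and IC50 was taken from dose-response curves.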

In a further data set the test system is HK-2. Briefly: Cytotoxicity against human HK2 cells assessed as reduction in cell viability measured after 72 hrs by CCK8 assay. Type of data set: cell-based. Particulars: HK-2, 72 h. Put shortly:
as §1

In data set [3] the test system is ACHN. The data set can be described thus: Antitumor activity against human ACHN cells xenografted in Balb/c nu/nu mouse assessed as tumor weight at 50 mg/kg, ip administered once daily for 21 days measured post-last dose by caliper method (reference value: 0.55 +/- 0.13 g). Type of data set: functional.
Data set [4] in a line: Toxicity in Balb/c nu/nu mouse xenografted with human ACHN cells assessed as effect on survival at 50 mg/kg, ip administered once daily for 21 days. Type of data set: organism-based. Particulars: in vivo, 504 h. Put shortly:
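Nude mice (Balb/c nu/nu) bearing ACHN flank xenografts received sorafenib tosylate 50 mg/kg, given as a 10× stock in Cremophor EL diluted in PBS. Treatment alongside PBS control for three weeks. Survival and body weight monitored.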

For data set [5], the system named is ACHN. Briefly: Cytotoxicity against human ACHN cells assessed as reduction in cell viability measured after 72 hrs by CCK8 assay. Type of data set: functional, cell-based. Summed up: as §1
For data set [6], the system named is ACHN. Briefly: Down regulation of MET mRNA expression in human ACHN cells at 25 to 50 nM measured after 24 hrs by qRT-PCR analysis. Type of data set: functional, cell-based.
Data set [7] concerns ACHN. The data set can be described thus: Antitumor activity against human ACHN cells xenografted in Balb/c nu/nu mouse assessed as tumor weight at 0.8 mg/kg, ip administered once daily for 21 days measured post-last dose by caliper method (reference value: 0.55 +/- 0.13 g). Type of data set: functional. Summed up:
(§2)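 Male athymic Balb/c nu/nu mice, four weeks old, acclimatised 1 week. 10^7 ACHN cells in 0.2 mL PBS injected into the right flank. At about 150 mm3, mice randomised into PBS control or 0.8 mg/kg groups, dosed ip daily for three weeks. Tumours measured by caliper (volume = 0.5 × L × W²) with body weight recorded. Endpoint tumour weight, sections stained by H&E and TUNEL. Tissue lysed for immunoblot.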

For data set [8], the system named is ACHN. The data set can be described thus: Down regulation of EGFR mRNA expression in human ACHN cells at 25 to 50 nM measured after 24 hrs by qRT-PCR analysis. Type of data set: functional, cell-based.
Data set [9] has as its system ACHN. Briefly: Down regulation of SOD2 mRNA expression in human ACHN cells at 25 to 50 nM measured after 24 hrs by qRT-PCR analysis. Type of data set: functional, cell-based. (In general: In qPCR the cycle at which signal appears reflects the starting amount.)
The target of data set [10] is T1, Peroxiredoxin-1 (Homo sapiens) (UniProt Q06830).
T1 sequence (whole entry): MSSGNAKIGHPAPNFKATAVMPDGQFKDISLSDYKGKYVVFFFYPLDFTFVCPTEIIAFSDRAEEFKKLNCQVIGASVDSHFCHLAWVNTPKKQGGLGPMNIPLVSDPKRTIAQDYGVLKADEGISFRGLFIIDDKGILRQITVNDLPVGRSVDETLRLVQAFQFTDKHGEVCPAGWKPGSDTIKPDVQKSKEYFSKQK
Briefly: Activation of PRDX1 in human ACHN cells assessed as reduction in reactive oxygen species level at 25 to 50 nM measured after 24 hrs by Cell-rox reagent-based flow cytometry. Put shortly:
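ACHN cells grown 24 h in MEM + 10% FBS, reseeded at 2 × 10^4 cells/well and exposed to 0, 25 or 50 nM for 24 h. Harvested cells loaded with CellROX oxidative stress reagent 5 μM, 30 min at 37 °C in the dark, then read by flow cytometry. shPRDX1 line: stable knockdown selected with puromycin (1 μg/mL) before dosing. Mean ± SD.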

In data set [11] the test system is ACHN. The data set can be described thus: Up regulation of nuclear PRDX1 expression in human ACHN cells at 25 to 50 nM measured after 24 hrs by immunoblot analysis. Type of data set: functional, cell-based. Put shortly:
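ACHN cells treated 24 h with 25 or 50 nM, then nuclear and cytosolic extracts prepared. Lysis in RIPA buffer, BCA quantitation, 30–50 μg protein resolved on 10% or 12% gels. Blotted with anti-PRDX1 (1:1000) and β-actin (1:3000), band ratio PRDX1/β-actin reported as fold change. Mean ± SD.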

The subject of data set [12] is ACHN. The data set can be described thus: Antitumor activity against human ACHN cells xenografted in Balb/c nu/nu mouse assessed as tumor growth inhibition at 0.8 mg/kg, ip administered once daily for 21 days measured post-last dose by H and E staining-based assay. Type of data set: functional, organism-based. Summed up:
as §2

Data set [13] has as its system ACHN. Briefly: Down regulation of ETS1 mRNA expression in human ACHN cells at 25 to 50 nM measured after 24 hrs by qRT-PCR analysis. Type of data set: functional, cell-based.
A short description of data set [14]: Toxicity in Balb/c nu/nu mouse xenografted with human ACHN cells assessed as decrease in body weight at 0.8 mg/kg, ip administered once daily for 21 days. Type of data set: organism-based. Particulars: in vivo, 504 h. Summed up: as §2
Data set [15] concerns Mus musculus. The data set can be described thus: Up regulation of PRDX1 expression in human ACHN cells xenografted Balb/c nu/nu mouse at 0.8 mg/kg, ip administered once daily for 21 days measured post-last dose by immunoblot analysis. Type of data set: functional, organism-based. Summed up: as §2
The test system of data set [16] is ACHN. Briefly: Selectivity ratio of IC50 for cytotoxicity against human ACHN cells harboring shPRDX1 gene to IC50 for Cytotoxicity against human ACHN cells. Type of data set: functional.
For data set [17], the target named is T1, Peroxiredoxin-1 (Homo sapiens). The data set can be described thus: Induction of PRDX1 nuclear translocation in human ACHN cells at 25 to 50 nM measured after 24 hrs by DAPI staining-based microscopic analysis. Type of data set: cell-based. Summed up: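 ACHN cells exposed 24 h to 25 or 50 nM, fixed in 4% paraformaldehyde 10 min and permeabilised with 0.5% Triton X-100. Blocked with 10% FBS, 4 °C, 12 h. Stained with anti-PRDX1 overnight, FITC secondary 2 h RT, DAPI nuclear counterstain. Confocal imaging scored mean fluorescence intensity (n = 9).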

The subject of data set [18] is Mus musculus. The data set can be described thus: Up regulation of PRDX1 mRNA expression in human ACHN cells xenografted Balb/c nu/nu mouse at 0.8 mg/kg, ip administered once daily for 21 days measured post-last dose by qRT-PCR analysis. Type of data set: functional, organism-based.
Data set [19] deals with ACHN. Briefly: Up regulation of PRDX1 mRNA expression in human ACHN cells at 25 to 50 nM measured after 24 hrs by qRT-PCR analysis. Type of data set: functional, cell-based.
Data set [20] is described as follows: Toxicity in Balb/c nu/nu mouse xenografted with human ACHN cells assessed as effect on survival at 0.8 mg/kg, ip administered once daily for 21 days. Type of data set: organism-based. Particulars: in vivo, 504 h. Summed up:
as §2

The next data set has as its target T2, Peroxiredoxin-1 (Homo sapiens, UniProt Q06830).
T2 sequence (Q06830 whole entry): T1 sequence (whole entry)
Briefly: Binding affinity to full-length human PRDX1 by surface plasmon resonance analysis. Summed up:
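Full-length human PRDX1 immobilised on a CM5 chip (Biacore T100). Analyte concentration series diluted in 10 mM Hepes pH 7.4, injected over the protein surface and a protein-free reference surface in a single step.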

Data set [21] concerns ACHN. Briefly: Down regulation of LDHA mRNA expression in human ACHN cells at 25 to 50 nM measured after 24 hrs by qRT-PCR analysis. Type of data set: functional, cell-based.
For data set [22], the system named is ACHN. The data set can be described thus: Down regulation of HIF1A mRNA expression in human ACHN cells at 25 to 50 nM measured after 24 hrs by qRT-PCR analysis. Type of data set: functional, cell-based.
In data set [23] the test system is ACHN. The data set can be described thus: Antitumor activity against human ACHN cells xenografted in Balb/c nu/nu mouse assessed as tumor growth inhibition at 0.8 mg/kg, ip administered once daily for 21 days measured post-last dose by TUNEL staining-based assay. Type of data set: functional, organism-based. Put shortly:
as §2

Data set [24] relates to ACHN. Briefly: Down regulation of HK2 mRNA expression in human ACHN cells at 25 to 50 nM measured after 24 hrs by qRT-PCR analysis. Type of data set: functional, cell-based.
Data set [25] has as its system ACHN. The data set can be described thus: Down regulation of SLC2A1 mRNA expression in human ACHN cells at 25 to 50 nM measured after 24 hrs by qRT-PCR analysis. Type of data set: functional, cell-based.

Calls of active or inactive are those of the source. The calls are words filed in the database; no cut-off is given here. Some results are limits rather than exact numbers.

In general, IC50 refers to the point on the concentration scale where inhibition reaches its midpoint. `CNC(=O)c1cc(Oc2ccc(NC(=O)Nc3ccc(Cl)c(C(F)(F)F)c3)cc2)ccn1` [SORAFENIB]: the IC50 in the data set on 786-0 is 13 µM; in the data set on OS-RC-2 it was 14 µM; in the data set on ACHN [2] (achn), “Not Active”; in the data set on HK-2, 2.6 µM; in the data set on ACHN [5], 3.3 µM. In addition, the Activity entry is “Toxic” in data set [1], 0.12 g in the data set on ACHN [3] and “Non-Toxic” in data set [4].

The term Kd denotes the equilibrium constant for the complex coming apart. The low end stands for tighter binding, the high end for weaker binding. With `C/C=C(\C)[C@H](O[C@@H]1O[C@H](CO)[C@@H](O)[C@H](O)[C@H]1O)[C@H](C)/C=C(C)/C=C/C/C(C)=C/Cc1nc(OC)c(OC)c(O)c1C`, the outcome (in the data set with ACHN [6]; in the data set with ACHN [8]; with ACHN [9]; in data set [10]; in the data set on ACHN [11]; in the data set on ACHN [13]) was Active. Also, the outcome (in the data set on Mus musculus [15]; in data set [17]; in the data set with Mus musculus [18]; with ACHN [19]; with ACHN [21]; in the data set on ACHN [22]) was Active. Moreover, the result with ACHN [24] and with ACHN [25] was Active. In addition, the Activity in the data set with ACHN [7] is given as 0.23 g; in data set [14] it was “Non-Toxic”; in [20] it was “Non-Toxic”. Also, the TGI result with ACHN [12] and in the data set on ACHN [23] was “Active” each time. For the same molecule, the IC50 with 786-0 is above 100 µM; in the data set with OS-RC-2, above 100 µM; in the data set with ACHN [2] (Homo sapiens, ACHN, 72 h, read-out: IC50), 0.96 µM; in the data set with HK-2 it was above 100 µM; with ACHN [5] it was 0.21 µM. In addition, in the data set with ACHN [16], the “Ratio IC50” value is 4. The same molecule had a Kd at Peroxiredoxin-1 of 1.83 µM.
